From ChEMBL document CHEMBL3120102, “Structure-based design, synthesis and biological evaluation of novel anthra[1,2-d]imidazole-6,11-dione homologues as potential antitumor agents” (2013)

Assays:
Format in all cases: functional
[1] = (§1) Cytotoxicity against human NCI-ADR-RES cells assessed as growth inhibition after 48 hrs by SRB assay
How it was run: (§2)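 NCI 60-cell-line screen, five-dose stage: each cell line exposed for 48 h to five concentrations spanning five log steps; cellular protein measured by sulforhodamine B colorimetry. A time-zero cell control and plates without drug are used to derive GI50, TGI and LC50 from log-concentration dose-response curves.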

[2] = system: NCI/ADR-RES; experiment: as §1; how it was run: as §2
[3] = system: SK-MEL-5; experiment: Cytotoxicity against human SK-MEL-5 cells assessed as growth inhibition after 48 hrs by SRB assay; how it was run: as §2
[4] = system: SK-MEL-28; experiment: Cytotoxicity against human SK-MEL-28 cells assessed as growth inhibition after 48 hrs by SRB assay; how it was run: as §2
[5] = system: OVCAR-8; experiment: Cytotoxicity against human OVCAR8 cells assessed as growth inhibition after 48 hrs by SRB assay; how it was run: as §2
[6] = system: A549; experiment: Cytotoxicity against human A549 cells assessed as growth inhibition after 48 hrs by SRB assay
How it was run: (§3)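 NCI 60-cell-line five-dose screen at […]. Drug exposure was 48 h, followed by sulforhodamine B protein staining. GI50, TGI and LC50 were calculated against a time-zero control and untreated plates, with dose–response curves plotted from log10 concentration.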

[7] = system: OVCAR-3; experiment: Cytotoxicity against human OVCAR3 cells assessed as cell growth at 10 uM after 48 hrs by SRB assay; conditions: OVCAR-3, 48 h, read-out: Activity
How it was run: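 First stage of the NCI 60 human tumour cell line screen: a single dose is tested against every line. Cell growth is read as cellular protein by sulforhodamine B colorimetry after 48 h of drug exposure, with reference to a time-zero control and to untreated plates.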

[8] = system: LOX IMVI; experiment: Cytotoxicity against human LOXIMVI cells assessed as growth inhibition after 48 hrs by SRB assay; how it was run: as §3
[9] = system: MCF7; experiment: Cytotoxicity against human MCF7 cells assessed as growth inhibition after 48 hrs by SRB assay; how it was run: as §2
[10] = (§4) Cytotoxicity against human Hs578T cells assessed as growth inhibition after 48 hrs by SRB assay; conditions: Hs-578T; how it was run: as §3
[11] = system: Hs-578T; experiment: as §4; how it was run: as §3
[12] = system: SW-620; experiment: Cytotoxicity against human SW620 cells assessed as growth inhibition after 48 hrs by SRB assay
How it was run: (§5)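 NCI 60-cell-line screen, two stages. Five-dose testing at […]. Cellular protein measured by sulforhodamine B colorimetry after 48 h drug exposure. A time-zero control and drug-free plates are used to derive GI50, TGI and LC50 from dose-response curves plotted as log10 concentration per cell line.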

[13] = system: SF-268; experiment: Cytotoxicity against human SF268 cells assessed as growth inhibition after 48 hrs by SRB assay; how it was run: as §2
[14] = system: DU-145; experiment: Cytotoxicity against human DU145 cells assessed as growth inhibition after 48 hrs by SRB assay; how it was run: as §3
[15] = system: NCI-H23; experiment: Cytotoxicity against human NCI-H23 cells assessed as growth inhibition after 48 hrs by SRB assay; how it was run: as §2
[16] = system: RPMI-8226; experiment: Cytotoxicity against human RPMI8226 cells assessed as growth inhibition after 48 hrs by SRB assay; how it was run: as §2
[17] = system: MOLT-4; experiment: Cytotoxicity against human MOLT4 cells assessed as growth inhibition after 48 hrs by SRB assay; how it was run: as §2
[18] = system: SK-OV-3; experiment: Cytotoxicity against human SKOV3 cells assessed as growth inhibition after 48 hrs by SRB assay; how it was run: as §2
[19] = system: RXF 393; experiment: Cytotoxicity against human RXF393 cells assessed as growth inhibition after 48 hrs by SRB assay; how it was run: as §2
[20] = system: PC-3; experiment: Cytotoxicity against human PC3 cells assessed as growth inhibition after 48 hrs by SRB assay; how it was run: as §2
[21] = system: COLO 205; experiment: Cytotoxicity against human COLO205 cells assessed as growth inhibition after 48 hrs by SRB assay; how it was run: as §3
[22] = system: SF-539; experiment: Cytotoxicity against human SF539 cells assessed as growth inhibition after 48 hrs by SRB assay; how it was run: as §2
[23] = system: CAKI-1; experiment: Cytotoxicity against human CAKI-1 cells assessed as cell growth at 10 uM after 48 hrs by SRB assay; conditions: CAKI-1, 48 h, read-out: Activity
[24] = system: OVCAR-3; experiment: Cytotoxicity against human OVCAR3 cells assessed as growth inhibition after 48 hrs by SRB assay; how it was run: as §2
[25] = system: HT-29; experiment: Cytotoxicity against human HT-29 cells assessed as growth inhibition after 48 hrs by SRB assay; how it was run: as §3
[26] = system: NCI-H322M; experiment: Cytotoxicity against human NCI-H322M cells assessed as growth inhibition after 48 hrs by SRB assay; how it was run: as §2
[27] = system: U-251; experiment: Cytotoxicity against human U251 cells assessed as growth inhibition after 48 hrs by SRB assay; how it was run: as §5

CCCSc1nc2ccc3c(c2[nH]1)C(=O)c1ccccc1C3=O
GI50 [1]: 2.37 µM | LC50 (concentration causing 50% net cell kill) [1]: > 100 µM | TGI [1]: > 100 µM | growth inhibition (GI) [2]: Dose-dependent effect | growth inhibition (GI) [3]: Dose-dependent effect | GI50 ([3]; SK-MEL-5, 48 h): > 100 µM | LC50 (concentration killing 50% of cells relative to time zero) ([3]; SK-MEL-5, 48 h): > 100 µM | TGI ([3]; SK-MEL-5, 48 h): > 100 µM | growth inhibition (GI) [4]: Dose-dependent effect | GI50 ([4]; SK-MEL-28, 48 h): > 100 µM | LC50 ([4]; SK-MEL-28, 48 h): > 100 µM | TGI ([4]; SK-MEL-28, 48 h): > 100 µM | growth inhibition (GI) [5]: Dose-dependent effect | GI50 ([5]; OVCAR-8, 48 h): 3.48 µM | LC50 ([5]; OVCAR-8, 48 h): > 100 µM | TGI ([5]; OVCAR-8, 48 h): > 100 µM | growth inhibition (GI) [6]: Dose-dependent effect | GI50 ([6]; A549, 48 h): 6.37 µM | LC50 (concentration killing 50% of cells) ([6]; A549, 48 h): > 100 µM | TGI ([6]; A549, 48 h): > 100 µM | growth at 10 µM [7]: 62.7% | GI50 [8]: 3.69 µM | LC50 [8]: > 100 µM | TGI [8]: > 100 µM | growth inhibition (GI) [8]: Dose-dependent effect | growth inhibition (GI) [9]: Dose-dependent effect | GI50 ([9]; MCF7, 48 h): 57 µM | LC50 (concentration killing 50% of cells) ([9]; MCF7, 48 h): > 100 µM | TGI ([9]; MCF7, 48 h): > 100 µM | GI50 [10]: 3.45 µM | TGI [10]: 83 µM | CC50 ([10]; read-out: LC50 (the source's name)): > 100 µM | growth inhibition (GI) [11]: Dose-dependent effect | growth inhibition (GI) [12]: Dose-dependent effect | GI50 ([12]; SW-620, 48 h): > 100 µM | LC50 ([12]; SW-620, 48 h): > 100 µM | TGI ([12]; SW-620, 48 h): > 100 µM | growth inhibition (GI) [13]: Dose-dependent effect | GI50 ([13]; SF-268, 48 h): 3.71 µM | LC50 (concentration killing 50% of cells relative to time zero) ([13]; SF-268, 48 h): > 100 µM | TGI ([13]; SF-268, 48 h): > 100 µM | growth inhibition (GI) [14]: Dose-dependent effect | GI50 ([14]; DU-145, 48 h): > 100 µM | TGI ([14]; DU-145, 48 h): > 100 µM | CC50 ([14]; DU-145, 48 h, read-out: LC50 (the source's name)): > 100 µM | growth inhibition (GI) [15]: Dose-dependent effect | GI50 ([15]; NCI-H23, 48 h): 48 µM | LC50 ([15]; NCI-H23, 48 h): > 100 µM | TGI ([15]; NCI-H23, 48 h): > 100 µM | growth inhibition (GI) [16]: Dose-dependent effect | GI50 ([16]; RPMI-8226, 48 h): > 100 µM | LC50 (concentration causing 50% net cell kill) ([16]; RPMI-8226, 48 h): > 100 µM | TGI ([16]; RPMI-8226, 48 h): > 100 µM | growth inhibition (GI) [17]: Dose-dependent effect | GI50 ([17]; MOLT-4, 48 h): > 100 µM | LC50 (50% lethal concentration) ([17]; MOLT-4, 48 h): > 100 µM | TGI ([17]; MOLT-4, 48 h): > 100 µM | growth inhibition (GI) [18]: Dose-dependent effect | GI50 ([18]; SK-OV-3, 48 h): 3.22 µM | LC50 (concentration killing 50% of cells present at time zero) ([18]; SK-OV-3, 48 h): > 100 µM | TGI ([18]; SK-OV-3, 48 h): 20.5 µM | growth inhibition (GI) [19]: Dose-dependent effect | GI50 ([19]; RXF 393, 48 h): 2.65 µM | TGI ([19]; RXF 393, 48 h): 8.1 µM | CC50 ([19]; RXF 393, 48 h, read-out: LC50 (the source's name)): > 100 µM | growth inhibition (GI) [20]: Dose-dependent effect | GI50 ([20]; PC-3, 48 h): 11.3 µM | LC50 ([20]; PC-3, 48 h): > 100 µM | TGI ([20]; PC-3, 48 h): > 100 µM | growth inhibition (GI) [21]: Dose-dependent effect | GI50 ([21]; COLO 205, 48 h): > 100 µM | LC50 ([21]; COLO 205, 48 h): > 100 µM | TGI ([21]; COLO 205, 48 h): > 100 µM | growth inhibition (GI) [22]: Dose-dependent effect | GI50 ([22]; SF-539, 48 h): 3.07 µM | TGI ([22]; SF-539, 48 h): 32 µM | CC50 ([22]; SF-539, 48 h, read-out: LC50 (the source's name)): > 100 µM | growth at 10 µM [23]: 45.5% | growth inhibition (GI) [24]: Dose-dependent effect | GI50 ([24]; OVCAR-3, 48 h): 3.97 µM | LC50 (50% lethal concentration) ([24]; OVCAR-3, 48 h): > 100 µM | TGI ([24]; OVCAR-3, 48 h): 37.6 µM | growth inhibition (GI) [25]: Dose-dependent effect | GI50 ([25]; HT-29, 48 h): > 100 µM | TGI ([25]; HT-29, 48 h): > 100 µM | CC50 ([25]; HT-29, 48 h, read-out: LC50 (the source's name)): > 100 µM | GI50 [26]: > 100 µM | LC50 (concentration killing 50% of cells relative to time zero) [26]: > 100 µM | TGI [26]: > 100 µM | growth inhibition (GI) [26]: Dose-dependent effect | growth inhibition (GI) [27]: Dose-dependent effect | GI50 ([27]; U-251, 48 h): 7.05 µM | TGI ([27]; U-251, 48 h): > 100 µM | CC50 ([27]; U-251, 48 h, read-out: LC50 (the source's name)): > 100 µM
